ChEMBL document CHEMBL4219135, “Discovery of Hydrolysis-Resistant Isoindoline N-Acyl Amino Acid Analogues that Stimulate Mitochondrial Respiration” (J Med Chem, 2018)
The source made the active and inactive calls. The rule behind the calls is not given here. Where a SMILES comes first, the peptide text is derived from it. The star is where a group is joined. Oleoyl = CCCCCCCC/C=C\CCCCCCCC(=O)*

Experiments:
[1] = Half life in mouse liver microsomes at 1 uM after 60 mins in presence of NADPH by LC-MS/MS analysis; format: ADME, microsome
In short: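 Test compound at 1 μM with 1 mg/mL mouse liver microsomes in 100 mM KPi pH 7.4, 37C with shaking; started with NADPH (1 mM final), -NADPH controls included. Samples at 0, 5, 10, 20, 40, 60 min quenched in 5X acetonitrile, filtered, LC-MS/MS; data log transformed to half-life.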

[2] = system: C2C12; assay: Uncoupling activity in mouse C2C12 cells assessed as induction of SLC25-mediated mitochondrial respiration at 50 uM mixed for 2 mins measured after 2 mins post mixing relative to basal oligomycin-treated respiration; format: cell-based
In short: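 C2C12 cells seeded 35,000/well, assayed next day in Seahorse XF24 respiration buffer (DMEM, pyruvate, 20 mM glucose) after 1 h CO2-free. Sequential injections: oligomycin 1 μM, compound 50 μM, FCCP 0.2 μM, rotenone 3 μM final; cycles of 2 min mix, 2 min measure. Cycle 6 set to 100%; maximal respiration over cycles 7–15 reported. n=3–6.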

[3] = biological target: T1, N-fatty-acyl-amino acid synthase/hydrolase PM20D1 (Mus musculus, UniProt Q8C165); assay: Metabolic stability assessed as recombinant mouse 6xHis/FLAG-tagged PM20D1-mediated hydrolysis by measuring parent compound remaining at 100 nmol after 1 hr by LC-MS method; format: ADME; details: in the assay text read “at 10 nmol” for “at 100 nmol”
T1 sequence (Q8C165 whole entry): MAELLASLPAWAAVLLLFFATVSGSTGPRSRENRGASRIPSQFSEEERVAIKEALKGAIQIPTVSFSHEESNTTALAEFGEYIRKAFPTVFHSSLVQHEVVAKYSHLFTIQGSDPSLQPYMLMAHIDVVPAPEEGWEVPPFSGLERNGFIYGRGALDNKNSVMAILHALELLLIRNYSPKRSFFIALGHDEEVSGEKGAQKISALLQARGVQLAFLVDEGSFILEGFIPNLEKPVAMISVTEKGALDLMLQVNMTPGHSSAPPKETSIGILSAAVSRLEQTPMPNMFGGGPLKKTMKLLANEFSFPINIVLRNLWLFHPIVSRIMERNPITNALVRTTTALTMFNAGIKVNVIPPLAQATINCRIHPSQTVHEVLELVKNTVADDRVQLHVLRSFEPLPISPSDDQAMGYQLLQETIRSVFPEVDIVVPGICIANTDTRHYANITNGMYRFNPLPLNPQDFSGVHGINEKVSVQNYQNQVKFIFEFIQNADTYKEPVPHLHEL
In short: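 Murine PM20D1–6xHis-Flag expressed transiently in 293T cells, Flag-M2 purified from serum-free conditioned medium. 10 nmol compound in 100 μl PBS (100 μM) with enzyme or PBS, 1 h at 37 °C; quenched in chloroform:methanol with d31-palmitate internal standard; intact substrate and released fatty acid quantified by LC-MS. Means ± SEM, n=3.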

[4] = system: Mus musculus; assay: Anti-obesity activity against DIO mouse assessed as reduction in body weight gain by measuring net weight change at 10 mg/kg, ip administered daily for 7 consecutive days (reference value: 1.1 +/- 0.1 g); format: functional
[5] = system: Mus musculus; assay: Anti-obesity activity against DIO mouse assessed as reduction in body weight gain by measuring net weight change at 5 mg/kg, ip administered daily for 7 consecutive days (reference value: 1.1 +/- 0.1 g); format: functional, organism-based
[6] = system: Mus musculus; assay: Anti-obesity activity against DIO mouse assessed as blood glucose levels at 25 mg/kg, ip administered daily for 7 consecutive days measured after 2 hrs post last dose (reference value: 204 +/- 7 mg/dl); format: functional
[7] = system: Mus musculus; assay: Anti-obesity activity against DIO mouse assessed as reduction in food intake at 25 mg/kg, ip administered daily for 7 consecutive days; format: functional, organism-based
[8] = system: Mus musculus; assay: Anti-obesity activity against DIO mouse assessed as reduction in body weight gain by measuring net weight change at 25 mg/kg, ip administered daily for 7 consecutive days (reference value: 1.1 +/- 0.1 g); format: functional
[9] = system: Mus musculus; assay: Anti-obesity activity against ip dosed DIO mouse assessed as reduction in body weight gain administered daily for 7 consecutive days; format: functional, organism-based

Compound	Emax [2]	also measured
CCCCCCCC/C=C\CCCCCCCC(=O)N1Cc2ccccc2[C@@H]1C(=O)O	190%	half-life at 1 µM [1]: 1.07 h; Stability [3]: Stable
CCCCCCCC/C=C\CCCCCCCC(=O)N1CCC[C@H]1C(=O)O	182%	
CCCCC/C=C\C/C=C\CCCCCCCC(=O)N1Cc2ccccc2[C@@H]1C(=O)O	190%	half-life at 1 µM [1]: 1.07 h; Activity [4]: 0.2 g; Activity [5]: inactive; Activity [6]: 172 mg/dL; Activity [7]: inactive; Activity [8]: -1.2 g; Stability [3]: Stable; Activity [9]: Dose-dependent effect
CCCCCCCC/C=C\CCCCCCCCNC(=O)NCC(=O)O	104%	
CCCCCCCC/C=C\CCCCCCCC(=O)N[C@@H](CC(C)C)C(=O)O	178%	half-life at 1 µM [1]: 0.133 h
CCCCCCCCCCCCCCCCCCCC(=O)N[C@@H](Cc1ccccc1)C(=O)O	95%	
CCCCCCCC/C=C\CCCCCCCC(=O)NCC(=O)NCC(=O)O (Oleoyl-Gly-Gly-OH)	206%	
CCC/C=C\C/C=C\C/C=C\CCCCCCC(=O)N[C@@H](Cc1ccccc1)C(=O)O	109%	
CCCCC/C=C\C/C=C\CCCCCCCC(=O)N1Cc2ccccc2[C@H]1C(=O)O	185%	half-life at 1 µM [1]: 1.07 h; Stability [3]: Stable
CCCCCCCC/C=C\CCCCCCCC(=O)N[C@@H](Cc1c[nH]c2ccccc12)C(=O)O	147%	
CCCCCCCCCCCCCCCCCC(=O)N[C@@H](Cc1ccccc1)C(=O)O	148%	
CCCCC/C=C\C/C=C\CCCCCCCC(=O)N[C@@H](Cc1ccccc1)C(=O)O	218%	
CCCCCCCC/C=C\CCCCCCCC(=O)N1c2ccccc2C[C@H]1C(=O)O	146%	
CCCCCCCCCCCCCCCCCCCCCC(=O)N[C@@H](Cc1ccccc1)C(=O)O	100%	
CCCCCCCC/C=C\CCCCCCCC(=O)N[C@H](Cc1ccccc1)C(=O)O	173%	
CCCCCCCC/C=C\CCCCCCCC(=O)N[C@@H](Cc1ccccc1)C(=O)O	161%	
CCCCCCCC/C=C\CCCCCCCCNC(=O)N[C@@H](Cc1ccccc1)C(=O)O	97%	
CCCCCCCC/C=C\CCCCCCCCCC(=O)N[C@@H](Cc1ccccc1)C(=O)O	103%	

Compound	Emax [2]	also measured
CCCCCCCCCCCCCCCC(=O)N[C@@H](Cc1ccccc1)C(=O)O	180%	
CCCCCCCC/C=C\CCCCCCCC(=O)N[C@@H](CCC(=O)O)C(=O)O	106%	
CCCCCCCCCCCC(=O)N[C@@H](Cc1ccccc1)C(=O)O	96%	
CCCCCCCC/C=C\CCCCCCCC(=O)N1Cc2ccccc2[C@H]1C(=O)O	240%	half-life at 1 µM [1]: 1.07 h; Stability [3]: Stable
CCCCCCCCCCC/C=C\CCCCC(=O)N[C@@H](Cc1ccccc1)C(=O)O	110%	
CCCCCC/C=C\CCCCCCCCCC(=O)N[C@@H](Cc1ccccc1)C(=O)O	115%	
CCCCCCCC/C=C\CCCCCCCC(=O)N[C@@H](Cc1ccc(O)cc1)C(=O)O	105%	half-life at 1 µM [1]: 0.133 h
CCCCCCCC/C=C/CCCCCCCC(=O)N[C@@H](Cc1ccccc1)C(=O)O	107%	
CCCCCCCC/C=C\CCCCCCCC(=O)N[C@@H](CCC(N)=O)C(=O)O	164%	
CCCCCCCC/C=C\CCCCCCCC(=O)NCCc1ccccc1	104%	
CCCCCCCC/C=C\CCCCCCCC(=O)N[C@H](C(=O)O)[C@@H](C)CC	167%	half-life at 1 µM [1]: 0.133 h
CCCCC/C=C\C/C=C\C/C=C\C/C=C\CCCC(=O)N[C@@H](Cc1ccccc1)C(=O)O	200%	
CC/C=C\C/C=C\C/C=C\C/C=C\C/C=C\CCCC(=O)N[C@@H](Cc1ccccc1)C(=O)O	259%	
CCCCCCCC/C=C\CCCCCCCC(=O)NCCC(=O)O	185%	
CCCCCCCC/C=C\CCCCCCCC(=O)N1CCCC[C@H]1C(=O)O	174%	
CCCCCCCC/C=C\CCCCCCCC(=O)N1Cc2ccccc2C[C@H]1C(=O)O	187%	
CCCCCCCC/C=C\CCCCCCCC(=O)N1CCc2ccccc2C1C(=O)O (stereo not drawn)	216%	
CC/C=C\C/C=C\C/C=C\C/C=C\C/C=C\C/C=C\CCC(=O)N[C@@H](Cc1ccccc1)C(=O)O	166%	
